Screening results: PubChem, The Scripps Research Institute Molecular Screening Center
Rows were chosen to be rich in hits. Some 4.5% of all compounds tested hit in one or more screens of this group.
TAAR1 antagonist – antagonists of human TAAR1; Q96RJ0; CHO RD-HGA16 TAAR1, Fluo-8 calcium fluorescence, antagonist; inhibition, % at 3 µM; actives 1.5% (n = 360,000);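 active means inhibition above a per-plate cutoff, the mean inhibition of test compounds on that plate plus 3 SD, cut at about 49% in these data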;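 further: 0% = DMSO plus EC80 beta-PEA response and 100% = DMSO alone without agonist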
Target sequence (Q96RJ0 whole entry, looked up): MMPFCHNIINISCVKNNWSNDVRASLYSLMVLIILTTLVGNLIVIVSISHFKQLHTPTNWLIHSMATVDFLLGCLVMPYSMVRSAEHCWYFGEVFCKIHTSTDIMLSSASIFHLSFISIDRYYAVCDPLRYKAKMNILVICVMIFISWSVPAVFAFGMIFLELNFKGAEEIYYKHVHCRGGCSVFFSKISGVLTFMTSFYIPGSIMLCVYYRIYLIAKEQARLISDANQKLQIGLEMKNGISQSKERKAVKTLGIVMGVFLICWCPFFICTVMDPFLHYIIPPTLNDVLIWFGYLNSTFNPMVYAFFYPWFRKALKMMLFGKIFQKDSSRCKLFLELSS
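Material: RD-HGA16 CHO cells with stable hTAAR1 and Gα16; Dosing: single nominal final test compound concentration of 3 µM; Schedule: seeding 17-24 h prior, 75-min 37 °C, 30-min RT dye loading; Detection: kinetic Fluo-8 calcium fluorescence measurement; Measure: % inhibition from peak post-agonist over basal fluorescence ratio; Benchmarks: vehicle and agonist controls.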
CHO parental Ca – counter-screen for OX1R antagonists: effect in parental CHO cells. inhibition, % at 5.6 µM. actives 0.63% (n = 330,000). parental CHO-K1, ATP-induced calcium, Fluo-8 fluorescence;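 active means inhibition above that plate's mean sample inhibition plus 3 SD, cut at about 26% in these data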;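 further: 0% = ATP-challenged DMSO wells and 100% = DMSO wells without ATP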
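Material – parental CHO cells · Reagent – ATP stimulus · Compound – single nominal dose of 5.6 µM per compound · Detection – Fluo-8 fluorescence · Read-out basis – percent inhibition of calcium signal · Controls – ATP-challenged DMSO wells low, unchallenged DMSO wells high · Repeats – no replicates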
OX1R antag-1 – OX1R (human) antagonism; inhibition, % at 6.6 µM; actives 1.8% (n = 330,000); OX1R-expressing cells, FRET antagonist read-out; in the data active means inhibition mostly above about 38%, no sharp cut-off; inactive means mostly below about 40%;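 further: 0% = agonist challenge alone and 100% = reference antagonist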
GPR7 antag – antagonists of human GPR7 (neuropeptides B/W receptor 1) | actives 1.1% (n = 290,000) | P48145 | inhibition, % at 4.4 µM | GPR7-expressing cells, fluorescence antagonist assay; in the data active means inhibition above about 16%, passing the limit was not always enough;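 further: cells stimulated with the agonist NPW; 0% = agonist with vehicle and 100% = vehicle without agonist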
Target sequence (P48145 whole entry, looked up): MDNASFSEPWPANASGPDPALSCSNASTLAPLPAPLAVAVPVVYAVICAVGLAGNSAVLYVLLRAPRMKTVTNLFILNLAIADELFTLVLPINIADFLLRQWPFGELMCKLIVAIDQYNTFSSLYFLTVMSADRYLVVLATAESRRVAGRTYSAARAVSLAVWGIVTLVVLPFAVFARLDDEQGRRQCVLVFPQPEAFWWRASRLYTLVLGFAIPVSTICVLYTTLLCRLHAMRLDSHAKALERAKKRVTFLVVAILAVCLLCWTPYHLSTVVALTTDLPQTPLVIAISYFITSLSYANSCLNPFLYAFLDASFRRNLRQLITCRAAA
OX1R antag-2 – human HCRTR1 antagonism | AID 434989 | CHO/OX1R cells, Fluo-8 calcium fluorescence, orexin A | inhibition, % at 5 µM | O43613 | actives 0.43% (n = 330,000);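 active means inhibition above its plate's threshold, mean inhibition of all tested compounds on the plate plus 3 SD, cut at about 37% in these data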;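 further: 0% = orexin A challenge wells and 100% = SB-334867-A antagonist wells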
TAAR1 agonist – agonists of human TAAR1 | actives 0.99% (n = 360,000) | activation, % at 3 µM | AID 624467 | Q96RJ0 | CHO RD-HGA16 TAAR1, Fluo-8 calcium fluorescence; vehicle wells 0%, saturating PEA agonist 100%;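 active means activation above the mean activation of all test compounds in the run plus 3 SD, cut at about 38% in these data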
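test system = CHO RD-HGA16 cells carrying human TAAR1 plus Gα16 | schedule = 17-24 h seeding, 75 min 37 °C dye, 30 min RT | compound dosing = 3 µM single concentration | control set = DMSO and PEA EC100 | replicates = n 1 | signal = Fluo-8 fluorescence, 5 s baseline then 140 s kinetic read | measure = percent activation vs PEA EC100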
GPR7 antag conf – human GPR7 antagonism, confirmation assay. shares compounds with GPR7 antag. GPR7-expressing cells, calcium fluorescence antagonist mode. inhibition, % at 4.4 µM. actives 52% (n = 2,400). AID 1952; in the data active means inhibition above about 24%;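 further: stimulated with the GPR7 agonist NPW; 0% = agonist plus vehicle and 100% = vehicle alone without agonist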
MCHR1 antagonist – counter-screen for GPR7 antagonists: antagonists of human MCHR1 | shares compounds with GPR7 antag | actives 62% (n = 2,400) | inhibition, % at 4.4 µM | MCHR1-expressing cells, fluorescence antagonist assay; in the data active means inhibition above about 22%;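 further: 0% = vehicle with agonist and 100% = vehicle without agonist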
The depositor's hits bear a star; x = no result shown.

SMILES	TAAR1 antagonist	CHO parental Ca	OX1R antag-1	GPR7 antag	OX1R antag-2	TAAR1 agonist	GPR7 antag conf	MCHR1 antagonist
Cc1sc(NC(=O)C2C3C=CC(C3)C2C(=O)O)c(C(N)=O)c1-c1ccc(C(C)C)cc1 (stereo unspecified)	4	-20	18	-8	-13	2	x	x
COc1ccc(S(=O)(=O)NC(C)C(=O)N2CCCC2)cc1C (stereo unspecified)	13	x	x	3	x	1	x	x
CCOc1ccc2ccccc2c1/C=N/NC(=O)c1ccncc1	-3	-13	-2	-11	-21	-2	x	x
COc1ccc(CCNC(=O)C(=O)NCC2OCCN2S(=O)(=O)c2ccccc2)cc1OC (stereo unspecified)	-17	-6	21	-2	-5	3	x	x
CCN(CC)S(=O)(=O)c1ccc(N2CCCC2)c(NC(=O)Cc2c(F)cccc2Cl)c1	-12	-24	14	31*	-21	-1	44*	41*
Cc1ccc(Cl)cc1N1CCN(S(=O)(=O)c2cc3c(cc2C)NC(=O)CO3)CC1	-15	-12	1	-9	-41	3	x	x
Cc1cc(C(=O)CN2C(=O)NC3(CCCc4sccc43)C2=O)c(C)n1-c1ccc(Cl)cc1 (stereo unspecified)	-4	-10	50*	-11	4	3	x	x
O=C(c1ccc2c(c1)OCO2)N(Cc1ccco1)C1(C(=O)NC2CCCCC2)CCCCC1	-10	-35	9	41*	-28	12	40*	42*
O=C(NCCc1ccccc1)c1ccc(Cl)nc1	-5	0	14	-8	-3	6	x	x
CCOc1ccccc1N1CCN(CC(=O)NC(C)c2ccccc2)CC1 (stereo unspecified)	27	-18	2	0	-24	5	x	x
COc1ccc(CN2CCC(CO)(CCOc3ccccc3)CC2)c(OC)c1C	2	-14	25	28*	-22	8	37*	24*
Cc1cc(-c2ccc(C(C)C)c(S(=O)(=O)N3CCN(c4ccccc4)CC3)c2)on1	-36	-15	14	27*	-23	14	30*	40*
CN(C)c1ccc(NC(=O)CN2CCN(S(=O)(=O)c3cc(Cl)ccc3Cl)CC2)cc1	6	-5	1	-3	-23	3	x	x
CN(C(=O)c1ccc(S(=O)(=O)NC2CCCC2)cc1)C1CCCCC1	11	-4	4	30*	-16	18	46*	22*
COc1ccc2oc(C(=O)NC3CCCCC3)c(C)c2c1	-30	-3	34	29*	-4	3	20	30*
N#Cc1c(NC(=S)NC(=O)c2ccccc2)sc2c1CCCC2	-15	-12	14	2	-24	4	x	x
CCOCCCNC(=S)N1C2CCC1CC(NC(=O)Nc1ccc(C(=O)OCC)cc1)C2 (stereo unspecified)	-38	-13	28	26*	-7	3	-7	2
COC(=O)[C@]12CCCCC=C1N(Cc1ccc(Cl)cc1Cl)C(=O)[C@H](CC(=O)N1CCOCC1)C2	-6	x	x	x	x	7	x	x
CCN(CC)c1nc(Nc2ccccc2)nc(Oc2ccc(=O)n(C)n2)n1	8	-15	7	23*	-24	14	-12	-19
Cc1nc2ccc([N+](=O)[O-])cc2c(=O)n1Cc1cccc(Br)c1	29	7	28	47*	-15	6	32*	35*
Cc1cccc(N2CCN(S(=O)(=O)c3ccc4c(c3)NC(=O)C(C)S4)CC2)c1C (stereo unspecified)	8	-6	30	-4	-25	0	x	x
CCOC(=O)C(C)Sc1ncnc2c1nnn2-c1ccc(F)cc1 (stereo unspecified)	18	-6	9	44*	-21	16	38*	44*
Cc1c(NC(=O)c2cccc(NC(=O)COc3ccc(C#N)cc3)c2)c(=O)n(-c2ccccc2)n1C	1	x	x	x	x	3	x	x
CSc1ccccc1C(=O)N(C)C(c1ccccc1)c1ccccc1	11	-10	18	22*	10	-3	15	61*
CCCN1CCN(CC(=O)Nc2nncs2)CC1	-12	-5	6	-14	-15	0	x	x
SMILES	TAAR1 antagonist	CHO parental Ca	OX1R antag-1	GPR7 antag	OX1R antag-2	TAAR1 agonist	GPR7 antag conf	MCHR1 antagonist
COc1cc(NC(=S)NN2CCN(C)CC2)cc(OC)c1	5	-10	5	-3	2	11	x	x
Cc1c(NC(=O)CN2C(=O)C3C4C=CC(C4)C3C2=O)c(=O)n(-c2ccccc2)n1C (stereo unspecified)	4	-9	7	-12	2	4	x	x
Cn1nnnc1SCC(=O)Nc1ccc(Oc2ccccc2)cc1	9	2	25	22*	-14	1	14	18
Cc1cccc(N2CCN(S(=O)(=O)c3cc(-c4cc(C)no4)ccc3C)CC2C)c1 (stereo unspecified)	-11	4	16	31*	-10	-1	45*	61*
CCN1C(=O)[C@H]2[C@@H](c3ccc(OC)cc3)N[C@]3(CCCN(Cc4ccc(F)cc4)C3=O)[C@H]2C1=O	-10	x	x	x	x	4	x	x
Cc1ccc(NC(=O)C2CCN(S(=O)(=O)c3ccc4c(c3)C(C)(C)C(=O)N4C)CC2)c(C)c1	2	-7	16	30*	-15	3	-1	4
O=C(NN1C(=O)C2C3c4ccccc4C(c4ccccc43)[C@@H]2C1=O)c1ccccc1 (stereo partly specified)	-2	-5	11	3	-17	4	x	x
Cc1nnc(SCc2ccc(C(=O)O)cc2)s1	-22	-7	15	-1	-15	4	x	x
COc1ccccc1CNC(=O)c1n[nH]c2ccccc12	-6	-16	5	30*	-33	0	23	20
Fc1ccc(NC(=S)Nc2cccnc2)cc1	30	-4	13	-8	-17	6	x	x
O=C1COc2ccc(C(=O)COC(=O)Cn3cnc4ccccc43)cc2N1	2	-1	2	24*	-6	16	-4	2
CCOC(=O)C(C)N1C(=O)S/C(=C\c2ccc(-c3ccccc3C(=O)O)o2)C1=O (stereo unspecified)	-5	4	3	0	-1	3	x	x
c1ccc(-c2csc3ncnc(NCC4COc5ccccc5O4)c23)cc1 (stereo unspecified)	39	79*	40	50*	18	0	54*	63*
COc1cc(C2c3sc(=O)[nH]c3SC3C4CCC(C4)C23)ccc1O (stereo unspecified)	4	-19	12	27*	-17	19	-18	15
O=C(/C=C/c1ccc([N+](=O)[O-])s1)N1CCN(c2ccccc2)CC1	-12	-4	5	26*	5	-2	6	5
Cc1cccc(COc2ccc(S(=O)(=O)N3CCOCC3)cc2[N+](=O)[O-])c1	-2	x	x	x	x	2	x	x
NS(=O)(=O)c1ccc(NC(=O)COC(=O)Cc2c[nH]c3ccccc23)cc1	0	2	3	x	3	3	x	x
Cc1cc(C(=O)N[C@H](c2ccccc2)[C@@]2(C)C[C@@H]2[C@@H](C)C(=O)Nc2ccc3ccccc3c2)no1	53*	-11	50	29*	5	21	46*	64*
